# Results from paper PMC7468319 (Acta Pharmacologica Sinica, 2019).
# Experiments:
# BTK [1] = test: Western blot, phosphorylation of BTK at Tyr223 in TMD8 cells; type: cell-based, human; settings: Tyr223, 4 h
# [2] = test system: Rb, phosphorylated Rb, and cyclin D1; test: Western blot of G1 phase related proteins; type: cell-based, human; settings: TMD8, 48 h
# ErbB2 = ErbB2 (Homo sapiens, UniProt P04626); test: Kinase selectivity ELISA at 1000 nM, ErbB2; type: biochemical
# Outline: (§1)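 ELISA-based kinase activity assay using commercially sourced recombinant kinases, with absorbance read at 490 nm. Each test compound was profiled at 1000 nM against a panel of 35 kinases, and percent inhibition was determined for each kinase.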
# ITK = biological target: T1, ITK (Homo sapiens, UniProt Q08881); test: Kinase selectivity ELISA at 1000 nM, ITK; type: biochemical
# T1 sequence (Q08881 1-620): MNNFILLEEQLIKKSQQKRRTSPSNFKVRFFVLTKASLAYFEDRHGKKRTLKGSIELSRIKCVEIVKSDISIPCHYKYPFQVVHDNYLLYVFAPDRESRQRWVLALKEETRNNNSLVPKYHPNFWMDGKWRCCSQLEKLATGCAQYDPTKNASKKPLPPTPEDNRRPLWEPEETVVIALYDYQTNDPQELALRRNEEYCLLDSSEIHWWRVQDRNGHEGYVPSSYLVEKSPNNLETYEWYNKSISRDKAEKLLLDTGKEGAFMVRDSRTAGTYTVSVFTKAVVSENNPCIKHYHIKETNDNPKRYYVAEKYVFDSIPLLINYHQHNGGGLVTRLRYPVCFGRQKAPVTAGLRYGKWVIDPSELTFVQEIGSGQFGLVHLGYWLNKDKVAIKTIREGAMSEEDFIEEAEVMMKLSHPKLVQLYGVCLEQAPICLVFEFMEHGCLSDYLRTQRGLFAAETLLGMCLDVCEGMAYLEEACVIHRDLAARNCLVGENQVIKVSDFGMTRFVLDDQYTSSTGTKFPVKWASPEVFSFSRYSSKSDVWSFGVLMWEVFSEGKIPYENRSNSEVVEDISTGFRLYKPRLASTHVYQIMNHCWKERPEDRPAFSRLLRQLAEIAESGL
# Outline: as §1
# BTK [3] = biological target: BTK (Homo sapiens, UniProt Q06187); type: biochemical
# panel of 35 kinases = test: Kinase selectivity profile, panel of 35 kinases; type: biochemical; settings: 1000 nM
# Outline: as §1
# PARP and caspase 3 = test: Western blot of cleaved PARP and cleaved caspase 3; type: cell-based, human; settings: TMD8, Western blot
# EGFR [4] = biological target: T2, EGFR (Homo sapiens, UniProt P00533); settings: read-out: IC50 against EGFR; in vitro enzymatic activity; cited from earlier work
# TMD8 cells = test: Annexin V-FITC apoptosis analysis by flow cytometry; type: cell-based, human; settings: TMD8, 72 h, untreated control 12.77%
# ErbB4 = ErbB4 (Homo sapiens, UniProt Q15303); test: Kinase selectivity ELISA at 1000 nM, ErbB4; type: biochemical
# Outline: as §1
# EGFR [5] = biological target: T2, EGFR; test: Kinase selectivity ELISA at 1000 nM, EGFR; type: biochemical
# Outline: as §1
# T2 sequence (P00533 25-1210): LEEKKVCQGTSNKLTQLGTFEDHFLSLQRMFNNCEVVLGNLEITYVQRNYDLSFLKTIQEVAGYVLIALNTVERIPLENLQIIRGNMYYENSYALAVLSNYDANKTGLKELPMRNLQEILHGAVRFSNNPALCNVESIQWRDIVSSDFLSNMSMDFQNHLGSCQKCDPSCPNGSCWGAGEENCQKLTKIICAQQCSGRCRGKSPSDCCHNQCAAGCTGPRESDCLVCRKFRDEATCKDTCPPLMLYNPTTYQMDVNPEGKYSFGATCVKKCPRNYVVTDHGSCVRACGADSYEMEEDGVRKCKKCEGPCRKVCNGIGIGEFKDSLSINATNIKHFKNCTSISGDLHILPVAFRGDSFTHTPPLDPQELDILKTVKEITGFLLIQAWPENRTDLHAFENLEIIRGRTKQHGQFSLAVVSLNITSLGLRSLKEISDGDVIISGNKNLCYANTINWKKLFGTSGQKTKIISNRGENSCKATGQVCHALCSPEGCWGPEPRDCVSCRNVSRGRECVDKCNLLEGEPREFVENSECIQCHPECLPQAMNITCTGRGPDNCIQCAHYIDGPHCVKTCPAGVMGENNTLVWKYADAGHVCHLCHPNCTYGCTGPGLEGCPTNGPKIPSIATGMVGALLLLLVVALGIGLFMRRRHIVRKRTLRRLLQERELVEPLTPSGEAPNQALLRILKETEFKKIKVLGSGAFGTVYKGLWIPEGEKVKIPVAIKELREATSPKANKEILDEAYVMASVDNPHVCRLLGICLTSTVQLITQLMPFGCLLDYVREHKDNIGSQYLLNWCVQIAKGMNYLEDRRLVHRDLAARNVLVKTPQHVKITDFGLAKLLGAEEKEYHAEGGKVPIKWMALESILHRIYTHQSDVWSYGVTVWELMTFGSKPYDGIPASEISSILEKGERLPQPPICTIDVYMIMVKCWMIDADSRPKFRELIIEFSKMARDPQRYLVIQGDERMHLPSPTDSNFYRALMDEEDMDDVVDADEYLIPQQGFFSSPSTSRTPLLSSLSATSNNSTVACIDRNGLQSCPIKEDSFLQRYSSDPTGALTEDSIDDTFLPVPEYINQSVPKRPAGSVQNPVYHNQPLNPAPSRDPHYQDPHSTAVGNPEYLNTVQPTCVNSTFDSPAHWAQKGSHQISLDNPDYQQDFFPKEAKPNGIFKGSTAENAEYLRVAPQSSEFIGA
# BTK (Homo sapiens, UniProt Q06187), sequence (Q06187 whole entry): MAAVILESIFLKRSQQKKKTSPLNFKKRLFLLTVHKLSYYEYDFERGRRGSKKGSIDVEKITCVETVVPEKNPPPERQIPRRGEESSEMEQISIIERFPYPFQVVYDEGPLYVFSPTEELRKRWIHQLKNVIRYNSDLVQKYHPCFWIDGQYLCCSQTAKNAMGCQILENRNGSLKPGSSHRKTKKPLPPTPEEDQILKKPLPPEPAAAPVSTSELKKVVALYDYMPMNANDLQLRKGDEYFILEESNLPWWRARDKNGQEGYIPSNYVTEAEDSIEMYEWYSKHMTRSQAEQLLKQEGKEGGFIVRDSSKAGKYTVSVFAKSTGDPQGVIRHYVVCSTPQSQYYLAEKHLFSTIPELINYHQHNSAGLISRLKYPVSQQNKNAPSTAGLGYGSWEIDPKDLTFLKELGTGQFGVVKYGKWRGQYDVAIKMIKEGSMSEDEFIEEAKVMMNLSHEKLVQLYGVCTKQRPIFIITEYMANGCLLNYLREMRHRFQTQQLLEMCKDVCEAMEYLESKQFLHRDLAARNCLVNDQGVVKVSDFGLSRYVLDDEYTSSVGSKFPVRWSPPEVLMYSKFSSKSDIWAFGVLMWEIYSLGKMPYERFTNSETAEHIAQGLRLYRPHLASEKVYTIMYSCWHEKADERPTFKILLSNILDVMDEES
# ErbB2, sequence (P04626 23-1255): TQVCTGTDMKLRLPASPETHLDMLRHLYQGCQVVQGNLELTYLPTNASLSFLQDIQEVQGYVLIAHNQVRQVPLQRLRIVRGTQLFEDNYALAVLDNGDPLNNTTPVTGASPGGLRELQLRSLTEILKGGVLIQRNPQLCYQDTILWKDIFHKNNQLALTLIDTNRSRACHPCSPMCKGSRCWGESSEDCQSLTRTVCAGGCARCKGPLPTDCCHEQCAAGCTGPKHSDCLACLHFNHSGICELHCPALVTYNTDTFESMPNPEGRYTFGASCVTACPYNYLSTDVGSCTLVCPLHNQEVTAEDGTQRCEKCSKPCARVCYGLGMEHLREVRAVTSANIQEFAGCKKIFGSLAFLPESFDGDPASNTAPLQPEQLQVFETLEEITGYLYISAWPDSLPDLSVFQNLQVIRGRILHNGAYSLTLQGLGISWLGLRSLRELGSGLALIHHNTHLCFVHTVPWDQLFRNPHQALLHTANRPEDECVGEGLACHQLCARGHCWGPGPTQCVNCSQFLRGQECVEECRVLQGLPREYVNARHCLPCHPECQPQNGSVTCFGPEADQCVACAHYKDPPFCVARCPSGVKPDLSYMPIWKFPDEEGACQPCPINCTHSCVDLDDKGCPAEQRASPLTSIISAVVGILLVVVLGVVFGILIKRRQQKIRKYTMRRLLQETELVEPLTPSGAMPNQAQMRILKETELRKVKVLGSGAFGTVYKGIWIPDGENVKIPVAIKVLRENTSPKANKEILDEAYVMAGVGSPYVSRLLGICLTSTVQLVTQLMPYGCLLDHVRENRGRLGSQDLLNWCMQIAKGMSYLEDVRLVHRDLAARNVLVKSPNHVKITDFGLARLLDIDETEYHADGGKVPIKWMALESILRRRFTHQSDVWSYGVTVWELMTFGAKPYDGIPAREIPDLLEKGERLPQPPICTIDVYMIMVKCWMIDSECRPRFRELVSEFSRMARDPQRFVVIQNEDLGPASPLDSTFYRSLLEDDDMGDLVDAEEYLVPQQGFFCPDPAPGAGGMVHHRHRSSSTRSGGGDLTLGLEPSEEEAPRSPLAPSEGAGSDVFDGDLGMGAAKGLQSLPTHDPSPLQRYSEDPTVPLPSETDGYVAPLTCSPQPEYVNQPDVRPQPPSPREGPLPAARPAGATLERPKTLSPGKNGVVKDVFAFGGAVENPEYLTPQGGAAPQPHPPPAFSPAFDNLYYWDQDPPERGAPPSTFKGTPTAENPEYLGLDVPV
SMILES,phosphorylation of BTK in TMD8 cells (BTK [1]),"levels of Rb, phosphorylated Rb, and cyclin D1 proteins [2]",inhibition of ErbB2 (ErbB2),inhibition of ITK (ITK),selectivity for BTK than for EGFR (BTK [3]; IC50 EGFR vs IC50 BTK),"IC50 (BTK [3]; read-out: IC50 against BTK, ELISA-based kinase assay)",inhibition of the other kinases tested (panel of 35 kinases),number of kinases with greater than 50% inhibition (panel of 35 kinases),cleavage of PARP and caspase 3 proteins (PARP and caspase 3),IC50 (EGFR [4]),apoptosis rate (TMD8 cells; 10 nM),apoptosis rate (TMD8 cells; 100 nM),apoptosis rate (TMD8 cells; 1000 nM),inhibition of ErbB4 (ErbB4),inhibition of EGFR (EGFR [5])
C=CC(=O)N1CCC[C@@H](n2nc(-c3ccc(Oc4ccccc4)cc3)c3c(N)ncnc32)C1 [ibrutinib],effectively suppressed,,,,,,,,,,,,,,
"CC#CC(=O)N1CCC[C@H]1c1nc(-c2ccc(C(=O)Nc3ccccn3)cc2)c2c(N)nccn12 [ACP-196, acalabrutinib]",effectively suppressed,,,,,,,,,,,,,,
"C=CC(=O)Nc1cccc(N2C(=O)OC(C)c3cnc(Nc4ccc(N5CCN(C)CC5)cc4OC)nc32)c1 (centres unmarked) [Compound 2, N-(3-(7-((2-methoxy-4-(4-methylpiperazin-1-yl)phenyl)amino)-4-methyl-2-oxo-2H-pyrimido[4,5-d][1,3]oxazin-1(4H)-yl)phenyl)acrylamide]",effectively suppressed,reduction,greater than 50%,greater than 50%,greater than 6 fold,7 nM,did not appreciably inhibit,seven,increased in a dose-dependent manner,47.4 nM,44.46%,57.95%,69.46%,greater than 50%,greater than 50%
